According to ChEMBL document CHEMBL1141532, “Design and synthesis of tetrazole-based growth hormone secretagogue: the SAR studies of the O-benzyl serine side chain” (Bioorg Med Chem Lett, 2008):

Legend:
[1] = molecular target: Growth hormone secretagogue receptor type 1 (Homo sapiens, UniProt Q92847); assay: […] human growth hormone secretagogue receptor assessed as measuring intracellular calcium level by FLIPR assay; format: functional, cell-based
[2] = tested on: Rattus norvegicus; assay: Increase of growth hormone release in rat plasma at 1.74 umol/kg, iv after 15 mins by radioimmunoassay relative to control; format: functional
Summary of the method: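 Acute model in anesthetized rats. Dosed intravenously at 1.74 μmol/kg. Blood was drawn 15 min later and plasma was isolated. Rat GH was measured by radioimmunoassay. Results are given as percent increase in GH release over vehicle-treated control animals.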

Chain of Growth hormone secretagogue receptor type 1 (Q92847 whole entry): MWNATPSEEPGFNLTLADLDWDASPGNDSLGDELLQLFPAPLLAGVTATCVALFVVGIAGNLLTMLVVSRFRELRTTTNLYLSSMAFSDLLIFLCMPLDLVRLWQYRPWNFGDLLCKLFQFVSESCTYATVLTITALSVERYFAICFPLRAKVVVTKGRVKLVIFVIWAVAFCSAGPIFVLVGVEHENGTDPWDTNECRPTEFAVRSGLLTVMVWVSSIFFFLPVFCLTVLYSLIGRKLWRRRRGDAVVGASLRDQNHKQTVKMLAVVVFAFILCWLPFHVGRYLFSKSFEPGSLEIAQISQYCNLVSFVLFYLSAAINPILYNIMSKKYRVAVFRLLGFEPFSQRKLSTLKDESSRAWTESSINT

Row | Compound | EC50 [1] | Activity [2]
1 | CC(C)(N)C(=O)N[C@H](COCc1cccc(Cl)c1Cl)c1nnnn1CCOC(=O)NCCCCO | 0.61 nM | –
2 | CC(C)(N)C(=O)N[C@H](COCc1ccc(OC(F)(F)F)cc1)c1nnnn1CCOC(=O)NCCCCO | 33.2 nM | –
3 | CC(C)(N)C(=O)N[C@H](COCc1ccccc1-c1ccccc1)c1nnnn1CCOC(=O)NCCCCO | 0.34 nM | 836%
4 | CC(C)(N)C(=O)N[C@H](COCc1cccc(Cl)c1)c1nnnn1CCOC(=O)NCCCCO | 1.6 nM | –
5 | CC(C)(N)C(=O)N[C@H](COCc1ccccc1)c1nnnn1CCOC(=O)NCCCCO | – | 750%
6 | Cc1ccccc1COC[C@@H](NC(=O)C(C)(C)N)c1nnnn1CCOC(=O)NCCCCO | 0.51 nM | 1441%
7 | CC(C)(N)C(=O)N[C@H](COCc1cccc(OC(F)(F)F)c1)c1nnnn1CCOC(=O)NCCCCO | 3.1 nM | –
8 | CC(C)(N)C(=O)N[C@H](COCc1ccccc1Cl)c1nnnn1CCOC(=O)NCCCCO | 0.45 nM | –
9 | Cc1noc(C)c1-c1ccccc1COC[C@@H](NC(=O)C(C)(C)N)c1nnnn1CCOC(=O)NCCCCO | 1.04 nM | 5237%
10 | CC(C)(N)C(=O)N[C@H](COCc1cc(Cl)cc(Cl)c1)c1nnnn1CCOC(=O)NCCCCO | 6.75 nM | –
11 | CC(C)(N)C(=O)N[C@H](COCC1CCCCC1)c1nnnn1CCOC(=O)NCCCCO | 1.66 nM | 1654%
12 | COc1ccccc1COC[C@@H](NC(=O)C(C)(C)N)c1nnnn1CCOC(=O)NCCCCO | 1.11 nM | –
13 | CC(C)(N)C(=O)N[C@H](COCc1ccccc1C(F)(F)F)c1nnnn1CCOC(=O)NCCCCO | 0.72 nM | –
14 | CC(C)(N)C(=O)N[C@H](COCc1ccc(F)cc1F)c1nnnn1CCOC(=O)NCCCCO | 0.42 nM | 1081%
15 | CC(C)(N)C(=O)N[C@H](COCc1cc(C(F)(F)F)cc(C(F)(F)F)c1)c1nnnn1CCOC(=O)NCCCCO | 34 nM | –
16 | CC(C)(N)C(=O)N[C@H](COCc1ccccc1-c1cccnc1)c1nnnn1CCOC(=O)NCCCCO | 1.18 nM | –
17 | CC(C)(N)C(=O)N[C@H](COCc1cccc(C(F)(F)F)c1)c1nnnn1CCOC(=O)NCCCCO | 1.79 nM | –
18 | CC(C)(N)C(=O)N[C@H](COCc1ccccc1C#N)c1nnnn1CCOC(=O)NCCCCO | 1.26 nM | 920%
